Tested on: B16
Assay: In vitro compound's ability to inhibit the replication of cultured B16 melanoma cells
Assay type: functional
Conditions: Mus musculus, read-out: ID50 (the source's name)
In short: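 B16/F10 melanoma cells, kept as monolayers at 37 °C in Eagle's MEM with Hanks' salts plus 10% fetal calf serum, were seeded from exponential growth at 1.5 to 3 × 10⁵ cells per 25-cm² flask. Compound (0.1 μM–0.1 mM) was added at seeding. After 72 h, cells were trypsinized and counted electronically. ID50 was read graphically from at least two replicate experiments.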

| Structure (SMILES) | IC50 |
| --- | --- |
| CC(=O)OCC1O[C@@H](Nc2ccc(C(=O)O)cc2)[C@@H](OC(C)=O)C(OC(C)=O)[C@H]1OC(C)=O (stereo partly drawn) | 49 µM |
| O=C(O)c1ccc(N[C@@H]2OC[C@@H](O)C(O)[C@H]2O)cc1 (stereo partly drawn) | 100 µM |
| CC(=O)OCC1O[C@@H](Nc2ccc(C(=O)OC(C)=O)cc2)[C@H](OC(C)=O)C(OC(C)=O)[C@@H]1OC(C)=O (stereo partly drawn) | 25 µM |
| CC(=O)OC1[C@@H](OC(C)=O)CO[C@@H](Nc2ccc(C(=O)O)cc2)[C@@H]1OC(C)=O (stereo partly drawn) | 4 µM |
| CC(=O)OC1[C@@H](OC(C)=O)C(C)O[C@@H](Nc2ccc(C(=O)O)cc2)[C@H]1OC(C)=O (stereo partly drawn) | 20 µM |
| CC(=O)OC(=O)c1ccc(N[C@@H]2OC[C@@H](OC(C)=O)C(OC(C)=O)[C@@H]2OC(C)=O)cc1 (stereo partly drawn) | 25 µM |
| O=C(O)c1ccc(N[C@@H]2OC[C@@H](O)C(O)[C@@H]2O)cc1 (stereo partly drawn) | 38 µM |
| CC(=O)OCC1O[C@@H](Nc2ccc(C(=O)O)cc2)[C@@H](OC(C)=O)C(OC(C)=O)[C@@H]1OC(C)=O (stereo partly drawn) | 18 µM |

More lines, now with the values ahead:

| IC50 | Structure (SMILES) |
| --- | --- |
| 100 µM | O=C(O)c1ccc(N[C@@H]2OC(CO)[C@@H](O)C(O)[C@@H]2O)cc1 (stereo partly drawn) |
| 37 µM | CC1O[C@@H](Nc2ccc(C(=O)O)cc2)[C@@H](O)C(O)[C@H]1O (stereo partly drawn) |
| 39 µM | O=C(O)c1ccc(N[C@@H]2O[C@H](CO)[C@@H](O)[C@H](O)[C@@H]2O)cc1 |
| 100 µM | O=C(O)c1ccc(N[C@@H]2O[C@H](CO)[C@@H](O)[C@H](O)[C@H]2O)cc1 |
| 30 µM | O=C(O)c1ccc(N[C@@H]2O[C@H](CO)[C@H](O)[C@H](O)[C@H]2O)cc1 |

Reference: ChEMBL document CHEMBL1122290, “N-(substituted-phenyl)-D-glycopyranosylamines and their O-acetyl derivatives as potential modifiers of the formation of glycosaminoglycans” (1983)
